Bioassay records deposited in PubChem by several laboratories.
Autophagy mod – autophagy modulators in MEF cells, primary screen, imaging, high-content, MEF GFP-LC3; MEF GFP-LC3 puncta imaging; test concentration mostly 10 µM; calls only at 10 µM (by protocol); 190,000 tested, 0.98% active;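 active = percentage of spot-positive cells more than 3 SD above its plate mean, without a fluorescence outlier flag or 80% toxicity; inconclusive = no clear call, values can overlap the other calls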
Mdm2 ligase inh – MDM2-luciferase reporter signal enhancers, primary screen, MDM2 E3 ligase inhibitor project, cell-based, luminescence, 1536-well; E3 ubiquitin-protein ligase Mdm2 (Homo sapiens), Q00987; cell-based MDM2 ubiquitination luciferase reporter, 2 h; 0 = plate control, 100 = twice control, blank-subtracted; signal enhancement, % at 5 µM; 210,000 tested, 0.11% active; AID 1230, 2008;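 active = signal enhancement of 30% or more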;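 note: luminescence tracks abundance of the self-degrading MDM2-luciferase fusion protein; higher signal means inhibition of MDM2 E3 ligase activity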
Target sequence (Q00987 whole entry, looked up, the tested form may be a part): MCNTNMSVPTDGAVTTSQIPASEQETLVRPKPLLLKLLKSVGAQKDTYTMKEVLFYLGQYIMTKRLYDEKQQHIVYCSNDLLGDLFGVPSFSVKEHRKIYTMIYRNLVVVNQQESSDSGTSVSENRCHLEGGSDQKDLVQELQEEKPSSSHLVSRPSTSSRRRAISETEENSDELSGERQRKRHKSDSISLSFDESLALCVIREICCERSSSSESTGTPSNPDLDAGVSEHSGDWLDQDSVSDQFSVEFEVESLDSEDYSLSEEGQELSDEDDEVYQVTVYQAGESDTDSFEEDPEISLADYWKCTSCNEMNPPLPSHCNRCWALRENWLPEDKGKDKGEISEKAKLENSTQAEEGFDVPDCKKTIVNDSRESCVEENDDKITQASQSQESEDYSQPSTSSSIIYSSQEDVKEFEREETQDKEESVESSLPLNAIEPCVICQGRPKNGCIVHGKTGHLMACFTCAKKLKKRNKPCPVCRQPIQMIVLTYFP
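system = mammalian cells stably expressing self-ubiquitinating, self-degrading MDM2 E3–luciferase fusion | quantity = 2000 cells per well seeded | incubation = 4 h cell settling then 2 h compound exposure, 37 °C | signal = SteadyLite luminescence, 15 min reagent step | benchmarks = plate control and blank wells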
L929 necroptosis – inhibitors of zVAD-triggered necroptosis, primary screen, L929 cells. L929 zVAD necroptosis rescue, ATP luminescence, 24 h; with zVAD 60 µM. viability rescue, % at 10 µM. 220,000 tested, 0.38% active;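 active = activation, scaled between plate controls, above about 75%, limit read from the data; inactive = activation under that limit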
TNF death inh – inhibitors of TNF-alpha triggered necroptosis, primary screen, cell-based, Jurkat FADD-/-, single concentration | Jurkat FADD-/- TNF necroptosis rescue, ATP luminescence, 24 h; 0 = TNF only, 100 = no-TNF cells | 220,000 tested, 0.068% active | activation (protection from cell death), % at 10 µM;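 active = activation, meaning protection from cell death, of at least 50% relative to plate controls; inactive = activation below 50%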;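 note: necroptosis triggered by 40 ng/mL TNF-alpha added together with compound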
Dynein cargo inh – inhibitors of GR-EGFP nuclear translocation, primary screen, dynein cargo transport inhibitor project, imaging, high-content, 3617.4 mouse cells | z-score, hits read low | test concentration mostly 20 µM; stimulated with dexamethasone, 1 µM; active compounds read low | AID 1381, 2008 | 220,000 tested, 0.47% active;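 active = plate z-score of nuclear minus cytoplasmic receptor signal below a set negative limit, without overly bright fluorescence or cell loss, cut at about -3.5 in these data, passing the limit was not always enough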;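 note: z-score of nuclear minus cytoplasmic ring GR-EGFP intensity difference per well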
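Also added: dexamethasone, 1.0 µM final. Medium: tet-free, stripped-serum medium. Detection: fixed, Hoechst-stained cells imaged at 10x for EGFP. Read-out: nuclear-to-cytoplasmic GR-EGFP distribution per well. Times: induction 48 h, compound 1 h, agonist 30 min.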
Dynein confirm – dynein cargo transport inhibitors, GR-EGFP translocation, confirmation, imaging, high-content imaging, GR-EGFP cells; shares compounds with Dynein cargo inh; 3617.4 GR-EGFP nuclear translocation imaging, dexamethasone-induced; calls only at 20 µM; 1,000 tested, 69% active; AID 463116, 2010;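 active = inhibition of receptor movement into the nucleus at or above a set limit in both runs, with normal cell brightness and cell count; inconclusive = limit reached in only one run, brightness and count normal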;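 note: dexamethasone at 1 µM final in well for 30 min; nuclear minus cytoplasmic GR-EGFP mean intensity difference in channel 2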
Of the large screens only hits and unclear results are named; the others gave an inactive call (follow-up assays come after a bar, where shown). The list is not random: actives were taken first. Their share in the collection is about 1.8%.

O=C(NNC(=O)C1CCN(c2ncccn2)CC1)c1ccncc1	none
CCOc1ccc(Oc2ccc(NC(=O)[C@@H](NC(N)=O)[C@@H](C)CC)cc2)cc1	none (no result: Autophagy mod, Mdm2 ligase inh)
CCCN1C(=O)/C(=C\c2ccncc2)SC1=Nc1ccccc1	Dynein cargo inh -4.4 | Dynein confirm inactive
N#Cc1nccnc1S(=O)(=O)c1cccs1	Dynein cargo inh -5.6 (no result: Autophagy mod) | Dynein confirm active
O=[N+]([O-])c1cc(S(=O)(=O)N2CCCCCC2)ccc1F	Dynein cargo inh -4.4 | Dynein confirm active
CCNS(=O)(=O)c1ccc(CCC(N)=O)cc1	none
Cc1cc(Nc2n[nH]c(N)c2C#N)ccc1F	none
COc1cccc(/C(O)=C/c2nc3ccc(C(=O)NCCc4ccc(Cl)cc4)cc3[nH]c2=O)c1	Autophagy mod active | Dynein confirm active
CCN1CCN(c2ccc(NC(=O)c3ccc([N+](=O)[O-])o3)cc2Cl)CC1	Dynein cargo inh -4.2 | Dynein confirm active
COc1ccc(C2C(C#N)=C(N)Oc3cc(O)ccc32)cc1OC (stereo unspecified)	none
COc1ccc(NC(=O)C2CC(=O)N=C(N)S2)cc1 (stereo unspecified)	none
CCC(=O)N1CCN(c2ccc(NC(=O)c3ccc([N+](=O)[O-])o3)cc2Cl)CC1	Dynein cargo inh -5 | Dynein confirm active
COc1ccc(N2C(=O)CC(Sc3nnnn3-c3ccc(F)cc3)C2=O)cc1 (stereo unspecified)	none | Dynein confirm active
CCCNC(=O)COC(=O)c1ccccc1C(=O)c1ccc(Cl)c([N+](=O)[O-])c1	none
N#CC1=C(N)N(c2ccccc2)C(c2cccc([N+](=O)[O-])c2)C1(C#N)C#N (stereo unspecified)	Dynein cargo inh -3.7 | Dynein confirm active
N#C/C(=C/c1ccc(N2CCCCC2)o1)c1cccc(F)c1	Autophagy mod inconclusive | Dynein confirm inactive
CCCCSc1ncnc2[nH]ncc12	none (no result: Autophagy mod)
COc1ccc(/C=C/C(=O)CC(O)(c2ccccc2)C(F)(F)F)cc1 (stereo unspecified)	Dynein cargo inh -3.8 (no result: Mdm2 ligase inh) | Dynein confirm active
O=C1CC(Sc2nnc(-c3ccccc3O)o2)C(=O)N1c1ccccc1 (stereo unspecified)	Dynein cargo inh -6.5 | Dynein confirm inactive
COc1cc(CC(=O)OCC(=O)N2CC(=O)Nc3ccccc32)cc(OC)c1OC	none
Cc1ccccc1/C=N/Nc1nc2ccccc2[nH]1	none
COC(=O)Cc1[nH]n(-c2nc3ccccc3s2)c(=O)c1C(C)=O	none
Cc1cc(Cl)n2c(nc3cc(F)c(F)cc32)c1C#N	Dynein cargo inh -4.3 | Dynein confirm active
Cc1cc(C)c(NS(=O)(=O)c2ccc3c(c2)NC(=O)CC(=O)N3)c(C)c1	none
COc1ccccc1NS(=O)(=O)c1cc([N+](=O)[O-])ccc1N/N=C/c1sc(N2CCOCC2)nc1-c1ccccc1	Autophagy mod active | Dynein confirm inactive
COc1ccc(CCN2C(=O)CC(NNC(=O)c3ccccc3Br)C2=O)cc1OC (stereo unspecified)	none
CCCCCCc1cc2cc(-c3nnc(-c4ccccc4OC)o3)c(=O)oc2cc1O	Autophagy mod inconclusive
CC(C(Sc1ccccc1N)c1ccccc1)[N+](=O)[O-] (stereo unspecified)	Dynein cargo inh -5.5 (no result: Autophagy mod) | Dynein confirm active
COc1ccc(Cl)cc1NC(=O)C(OC)c1ccccc1 (stereo unspecified)	none
COc1ccccc1N1C(=O)C=C(Sc2nc(C)cc(C)n2)C1=O	Dynein cargo inh -3.95 (no result: Autophagy mod) | Dynein confirm active
CCOc1nc(C#N)nc(N2CCCCC2)n1	Dynein cargo inh -3.5 | Dynein confirm active
CC(C)COc1cc(=O)[nH]c(SCC(C)C)n1	Dynein cargo inh -4.2 | Dynein confirm inactive
N#C/C(=C\c1ccccc1[N+](=O)[O-])c1nc(C2CC2)cs1	none (no result: L929 necroptosis)
